Values after ≈ are worked out from the molar mass of the structure shown.
Columns and labels:
[1] = Stimulation of soluble guanylate cyclase activity in pre-contracted rabbit aortic rings assessed as inhibition of vasoconstriction; conditions: Oryctolagus cuniculus
Procedure, shortened: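 Relaxation of rabbit aortic rings that were pre-contracted before exposure. IC50 given as the mean of three experiments.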

Hepatocyte = experiment: Stability of the compound in rat liver hepatocytes; type: ADME, cell-based
Procedure, shortened: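 Bioavailability (Fmax) predicted from incubation with rat liver hepatocytes.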

[2] = Half life in Wistar rat at 0.3 mg/kg, iv and 0.3 mg/kg, po; type: ADME, organism-based; conditions: in vivo
Procedure, shortened: (§1)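 Wistar rats given 0.3 mg/kg as an intravenous bolus and by oral gavage, formulated in EtOH/PEG400/H₂O; mean values. AUC_norm was calculated from the concentration–time curve after the intravenous dose. Clearance was taken as total plasma (or total blood) clearance. Mean residence time, half-life and oral bioavailability were also derived.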

[3] = Oral bioavailability in Wistar rat at 0.3 mg/kg; type: ADME, organism-based; conditions: in vivo; procedure, shortened: as §1
[4] = Total blood clearance in Wistar rat at 0.3 mg/kg, iv and 0.3 mg/kg, po; type: ADME, organism-based; conditions: whole blood
Procedure, shortened: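 Wistar rats received 0.3 mg/kg by intravenous bolus and by oral gavage, vehicle EtOH/PEG400/H₂O. Total blood clearance was reported as the mean value from these administrations.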

Rattus norvegicus [5] = experiment: Dose normalized AUC in Wistar rat at 0.3 mg/kg, iv; type: ADME, organism-based; set-up: dose 0.3 mg/kg, route intravenous; conditions: in vivo; procedure, shortened: as §1
[6] = Mean residence time in Wistar rat at 0.3 mg/kg, iv and 0.3 mg/kg, po; type: ADME, organism-based; conditions: in vivo; procedure, shortened: as §1
Rattus norvegicus [7] = experiment: Antihypertensive activity in po dosed spontaneously hypertensive rat assessed as reduction of blood pressure measured up to 24 hrs; type: functional, organism-based
Procedure, shortened: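 Oral gavage at 0 h in spontaneously hypertensive rats; controls given vehicle. Blood pressure expressed as a percentage of initial values (131–142 mmHg). Mean of 6–12 animals.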

[8] = Pseudo-thermodynamic solubility of the compound at pH 6.5; type: physicochemical; conditions: buffer, read-out: Therm_solubility
Procedure, shortened: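 Pseudo-thermodynamic solubility measured at pH 6.5.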

[9] = Total plasma clearance in Wistar rat at 0.3 mg/kg, iv and 0.3 mg/kg, po; type: ADME, organism-based; procedure, shortened: as §1
Liver microsomes = experiment: Stability of the compound in rat liver microsomes; type: ADME, Microsome
Procedure, shortened: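 Bioavailability (Fmax) predicted from incubation with rat liver microsomes.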

SMILES	IC50 [1] [nM]	Stability (Hepatocyte) [%]	half-life [2] [min]	bioavailability [3] [%]	clearance [4] [mL/min/kg]	AUC/dose (Rattus norvegicus [5]) [kg·h/L]	MRT [6] [h]	Activity (Rattus norvegicus [7])	solubility thermodynamic [8] [µg/mL]	clearance [9] [mL/min/kg]	Stability (Liver microsomes) [%]
Nc1nc(-c2nn(Cc3ccccc3F)c3ncccc23)nc(N)c1N1CCOCC1	100	76	72	25	75	0.32	–	–	–	–	–
CCn1nc(-c2nn(Cc3ccccc3F)c3ncccc23)[nH]c1=O	730	69	–	–	–	–	–	–	–	–	–
O=c1[nH]c(-c2nn(Cc3ccccc3F)c3ncccc23)no1	1260	98	84	75	11.7	2.79	1.9	Dose-dependent effect	320 (≈ 1030 µM)	–	–
Cn1nc(-c2nn(Cc3ccccc3F)c3ncccc23)[nH]c1=O	870	74	–	–	–	–	–	–	4 (≈ 12.3 µM)	–	–
Fc1ccccc1Cn1nc(-c2nnn[nH]2)c2cccnc21	8600	100	144	94	–	3.63	–	–	150 (≈ 508 µM)	4.67	–
O=c1[nH]c(-c2nn(Cc3ccccc3F)c3ncccc23)ns1	520	90	–	–	–	–	–	–	11 (≈ 33.6 µM)	–	–
O=c1[nH]nc(-c2nn(Cc3ccccc3F)c3ncccc23)o1	610	–	–	–	–	–	–	–	10 (≈ 32.1 µM)	–	59
O=c1[nH]nc(-c2nn(Cc3ccccc3F)c3ncccc23)[nH]1	3100	59	–	–	–	–	–	–	16 (≈ 51.6 µM)	–	–
O=c1[nH]c(-c2nn(Cc3ccccc3F)c3ncccc23)nn1CC(F)(F)F	610	91	–	–	–	–	–	–	–	–	–
Fc1ccccc1Cn1nc(-c2noc(=S)[nH]2)c2cccnc21	1100	69	–	–	–	–	–	–	280 (≈ 855 µM)	–	–

Reference: ChEMBL document CHEMBL2321729, “Identification of acidic heterocycle-substituted 1H-pyrazolo[3,4-b]pyridines as soluble guanylate cyclase stimulators” (Bioorg Med Chem Lett, 2013)
